# Key:
# [1] = target: T1, C-X-C chemokine receptor type 3 (Homo sapiens, UniProt P49682); experiment: Displacement of [125I]IP10 from human recombinant CXCR3 receptor expressed in IL2-activated human PBMC
# T1 sequence (P49682 whole entry): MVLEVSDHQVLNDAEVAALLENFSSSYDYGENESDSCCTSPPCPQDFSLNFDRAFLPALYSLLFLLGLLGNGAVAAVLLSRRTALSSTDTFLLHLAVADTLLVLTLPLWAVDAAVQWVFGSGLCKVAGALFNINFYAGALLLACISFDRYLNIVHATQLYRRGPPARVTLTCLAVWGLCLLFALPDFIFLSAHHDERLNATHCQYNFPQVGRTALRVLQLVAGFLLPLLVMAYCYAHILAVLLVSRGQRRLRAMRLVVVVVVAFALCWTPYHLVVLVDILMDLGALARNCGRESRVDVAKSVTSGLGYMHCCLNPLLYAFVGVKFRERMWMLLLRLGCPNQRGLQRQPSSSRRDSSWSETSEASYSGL
# [2] = target: T1, C-X-C chemokine receptor type 3; experiment: Displacement of [125I]IP10 from human recombinant CXCR3 receptor expressed in IL2-activated human PBMC in presence of plasma
# Procedure, shortened: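 PBMC were activated for 14 days with anti-CD3 mAb and recombinant human IL-2, then co-incubated with antagonist and recombinant human 125I-IP10 for 2 h at room temperature in EDTA-anticoagulated human plasma (from frozen stocks). Cells were filter-harvested and bound radioactivity counted by scintillation. IC50 is the mean of three experiments.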
# [3] = target: T2, C-X-C chemokine receptor type 3 (Homo sapiens) (UniProt P49682); experiment: Antagonist activity at human CXCR3 receptor assessed as ITAC-induced cellular migration in PBMC in presence of plasma; assay type: functional
# T2 sequence (whole entry): T1 sequence (P49682 whole entry)
# Liver microsomes = experiment: Metabolic stability in human liver microsomes assessed as decrease in glutathione conjugate formation; assay type: ADME, Microsome; set-up: scale not given: the % may be the effect or the level left
# Rattus norvegicus [4] = experiment: Clearance in rat at 0.5 mg/kg, iv; assay type: ADME, organism-based; set-up: dose 0.5 mg/kg, route intravenous; settings: in vivo
# Procedure, shortened: (§1)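 Rats given a single intravenous dose of 0.5 mg/kg; clearance, AUC and mean residence time derived from plasma exposure; n = 2 animals.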
# Rattus norvegicus [5] = experiment: AUC in rat at 0.5 mg/kg, iv; assay type: ADME, organism-based, Plasma; set-up: dose 0.5 mg/kg, route intravenous; settings: in vivo; procedure, shortened: as §1
# [6] = Mean residence time in rat at 0.5 mg/kg, iv; assay type: ADME, organism-based; set-up: dose 0.5 mg/kg, route intravenous; settings: in vivo; procedure, shortened: as §1
# [7] = AUC in rat at 2 mg/kg, po; assay type: ADME, organism-based; set-up: dose 2 mg/kg, route oral; settings: plasma
# [8] = Mean residence time in rat at 2 mg/kg, po; assay type: ADME, organism-based; set-up: dose 2 mg/kg, route oral; settings: in vivo
# [9] = Oral bioavailability in rat at 2 mg/kg; assay type: ADME, organism-based; settings: in vivo
# [10] = Solubility at pH 7.4; assay type: physicochemical; settings: buffer
# Procedure, shortened: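 10 mM DMSO stock added to pH 7.4 assay buffer, final DMSO about 1%. Compound concentration in the supernatant is measured.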
# [11] = Membrane permeability by PAMPA assay; assay type: ADME; settings: read-out: permeability
# Procedure, shortened: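 PAMPA: passive permeation across an artificial phospholipid bilayer membrane; result expressed in 10^-6 cm/s.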
Structure (SMILES),IC50 [1] [nM],IC50 [2] [nM],Activity [3] [nM],further results
CCS(=O)(=O)CCN(C(=O)Cc1ccc(F)c(C(F)(F)F)c1)[C@H](C)c1nc(C2CC2)c(CO)n1-c1ccc(C#N)cc1,10,33,113,Activity (Liver microsomes): 1%
CCOc1ccc(-n2cc(-c3ccccc3)nc2[C@@H](C)N(CCS(=O)(=O)CC)C(=O)Cc2ccc(OC(F)(F)F)cc2)cc1,7.1,45,–,–
CCOc1ccc(-n2cc(-c3ccccc3)nc2[C@@H](C)N(CCS(=O)(=O)CC)C(=O)Cn2nnc(-c3ccccc3)n2)cc1,9.4,69,–,–
CCOc1ccc(-n2cc(-c3ccccc3)nc2[C@@H](C)N(Cc2ccccn2)C(=O)Cc2ccc(F)c(C(F)(F)F)c2)cc1,80,1180,–,–
CCOc1ccc(-n2cc(-c3ccccc3)nc2[C@@H](C)N(CCS(=O)(=O)CC)C(=O)Cn2nnc(-c3ccc(F)cc3)n2)cc1,5,47,–,–
CCOc1ccc(-n2cc(-c3ccccc3)nc2[C@@H](C)N(CCCS(=O)(=O)CC)C(=O)Cc2ccc(F)c(C(F)(F)F)c2)cc1,2.4,18,–,–
CCOCCN(C(=O)Cc1ccc(F)c(C(F)(F)F)c1)[C@H](C)c1nc(-c2ccccc2)cn1-c1ccc(OCC)cc1,11,202,–,–
CCS(=O)(=O)CCN(C(=O)Cc1ccc(F)c(C(F)(F)F)c1)[C@H](C)c1nc(C2CC2)c(-c2ccccc2)n1-c1ccc(C#N)cc1,752,10000,–,–
CCS(=O)(=O)CCN(C(=O)Cc1ccc(F)c(C(F)(F)F)c1)[C@H](C)c1nc(-c2ccccn2)cn1-c1ccc(C#N)cc1,4,43,33,–
CCOc1ccc(-n2cc(-c3ccccc3)nc2[C@@H](C)N(Cc2ccncc2)C(=O)Cc2ccc(F)c(C(F)(F)F)c2)cc1,35,129,–,–
C=Cc1c(C2CC2)nc([C@@H](C)N(CCS(=O)(=O)CC)C(=O)Cc2ccc(F)c(C(F)(F)F)c2)n1-c1ccc(C#N)cc1,3.8,22,45,Activity (Liver microsomes): 8%
CCS(=O)(=O)CCN(C(=O)Cc1ccc(F)c(C(F)(F)F)c1)[C@H](C)c1nc(C2CC2)cn1-c1ccc(C#N)cc1,6.6,37,53,CL (Rattus norvegicus [4]): 55 mL/min/kg; AUC (Rattus norvegicus [5]): 149 ng·h/mL; MRT [6]: 1 h; AUC [7]: 95 ng·h/mL; MRT [8]: 2.4 h; bioavailability [9]: 16%; solubility [10]: 32 µg/mL; Papp [11]: 5.1 ×10⁻⁶ cm/s; Activity (Liver microsomes): 44%
CCS(=O)(=O)CCN(C(=O)Cc1ccc(F)c(C(F)(F)F)c1)[C@H](C)c1nc(C2CC2)c(CF)n1-c1ccc(C#N)cc1,8,28,119,–
CCOc1ccc(-n2cc(-c3ccccc3)nc2[C@@H](C)N(C[C@@H]2CCCN2C)C(=O)Cc2ccc(F)c(C(F)(F)F)c2)cc1,6.4,31,–,–
CCOc1ccc(-n2cc(-c3ccccc3)nc2[C@@H](C)N(CCS(=O)(=O)CC)C(=O)Cn2ccc(C(F)(F)F)n2)cc1,40,1120,–,–
CCOc1ccc(-n2cc(-c3ccccc3)nc2[C@@H](C)N(CCS(=O)(=O)CC)C(=O)Cn2cnc(-c3ccccc3)c2)cc1,4.8,24,–,–
CCS(=O)(=O)CCN(C(=O)Cc1ccc(F)c(C(F)(F)F)c1)[C@H](C)c1nc(C(C)C)cn1-c1ccc(C#N)cc1,2.6,19,54,–

Structure (SMILES),IC50 [1] [nM],IC50 [2] [nM],Activity [3] [nM],further results
CCOc1ccc(-n2cc(-c3ccccc3)nc2[C@@H](C)N(CCS(=O)(=O)CC)C(=O)Cn2cc(-c3ccccc3)nn2)cc1,5.6,49,–,–
CCS(=O)(=O)CCN(C(=O)Cc1ccc(F)c(C(F)(F)F)c1)[C@H](C)c1nc(C2CC2)c(C(F)(F)F)n1-c1ccc(C#N)cc1,19,45,268,Activity (Liver microsomes): 0%
CCS(=O)(=O)CCN(C(=O)Cc1ccc(F)c(C(F)(F)F)c1)[C@H](C)c1nc(C2CC2)c(Cl)n1-c1ccc(C#N)cc1,7.8,24,80,CL (Rattus norvegicus [4]): 38.3 mL/min/kg; AUC (Rattus norvegicus [5]): 219; MRT [6]: 1.3 h; AUC [7]: 225 ng·h/mL; MRT [8]: 5.4 h; bioavailability [9]: 26%; Activity (Liver microsomes): 0%
CCOc1ccc(-n2cc(-c3ccccc3)nc2[C@@H](C)N(Cc2cccnc2)C(=O)Cc2ccc(F)c(C(F)(F)F)c2)cc1,11,91,–,–
CCOc1ccc(-n2cc(-c3ccccc3)nc2[C@@H](C)N(C[C@H]2CCCN2)C(=O)Cc2ccc(F)c(C(F)(F)F)c2)cc1,46,36,–,–
CCOc1ccc(-n2cc(-c3ccccc3)nc2[C@@H](C)N(CCS(=O)(=O)CC)C(=O)Cc2ccc(F)c(C(F)(F)F)c2)cc1,0.4,4.5,–,–
CCOc1ccc(-n2ccnc2[C@@H](C)N(Cc2cccnc2)C(=O)Cc2ccc(F)c(C(F)(F)F)c2)cc1,1800,–,–,–
CCS(=O)(=O)CCN(C(=O)Cc1ccc(F)c(C(F)(F)F)c1)[C@H](C)c1nc(C(C)(C)C)cn1-c1ccc(C#N)cc1,2.5,21,100,–
CCS(=O)(=O)CCN(C(=O)Cc1ccc(F)c(C(F)(F)F)c1)[C@H](C)c1nc(-c2ccccc2)cn1-c1ccc(C#N)cc1,0.7,14,10,CL (Rattus norvegicus [4]): 91.7 mL/min/kg; AUC (Rattus norvegicus [5]): 92 ng·h/mL; MRT [6]: 0.3 h; AUC [7]: 11 ng·h/mL; MRT [8]: 0.9 h; bioavailability [9]: 3%; solubility [10]: 0.5 µg/mL; Papp [11]: 0.9 ×10⁻⁶ cm/s
CCS(=O)(=O)CCN(C(=O)Cc1ccc(F)c(C(F)(F)F)c1)[C@H](C)c1nc(C2CC2)c(C(F)F)n1-c1ccc(C#N)cc1,12,18,20,CL (Rattus norvegicus [4]): 36.7 mL/min/kg; AUC (Rattus norvegicus [5]): 237 ng·h/mL; MRT [6]: 0.9 h; AUC [7]: 456 ng·h/mL; MRT [8]: 2.4 h; bioavailability [9]: 48%; Activity (Liver microsomes): 0%
CCOc1ccc(-n2cc(-c3ccccc3)nc2[C@@H](C)N(CCS(=O)(=O)CC)C(=O)Cn2nnc(C3CC3)n2)cc1,44,1660,–,–
CCOc1ccc(-n2cc(-c3ccccc3)nc2[C@@H](C)N(C[C@H]2CCCN2C)C(=O)Cc2ccc(F)c(C(F)(F)F)c2)cc1,14,81,–,–
CCS(=O)(=O)CCN(C(=O)Cc1ccc(F)c(C(F)(F)F)c1)[C@H](C)c1nc(-c2cccnc2)cn1-c1ccc(C#N)cc1,2.3,29,91,–
CCc1c(C2CC2)nc([C@@H](C)N(CCS(=O)(=O)CC)C(=O)Cc2ccc(F)c(C(F)(F)F)c2)n1-c1ccc(C#N)cc1,3.2,16,29,Activity (Liver microsomes): 14%
CCOc1ccc(-n2cc(-c3ccccc3)nc2[C@@H](C)N(C[C@@H]2CCCN2)C(=O)Cc2ccc(F)c(C(F)(F)F)c2)cc1,11,20,–,–
CCS(=O)(=O)CCN(C(=O)Cc1ccc(F)c(C(F)(F)F)c1)[C@H](C)c1nc(C2CC2)c(C#N)n1-c1ccc(C#N)cc1,72,276,–,Activity (Liver microsomes): 0%
CCOc1ccc(-n2cc(-c3ccccc3)nc2[C@@H](C)N(CCS(=O)(=O)CC)C(=O)Cn2nnc(-c3ccc(C(F)(F)F)cc3)n2)cc1,2.1,19,–,–

# — ChEMBL document CHEMBL1141586, “Design and optimization of imidazole derivatives as potent CXCR3 antagonists” (Bioorg Med Chem Lett, 2008)
